Bioassay records deposited in PubChem BioAssay by Johns Hopkins Ion Channel Center.
MrgX1 agonist: agonists of human MrgX1 receptor. B-score at 10 µM. MrgX1-HEK293 cells, Fluo-4 calcium fluorescence, agonist mode; stronger effect = higher value. 0.44% of 310,000 active. Q96LB2;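 active = calcium response B-score plate-corrected fluorescence ratio at least 3 library SD, with starting fluorescence B-score inside 5 SD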
Target sequence (Q96LB2 whole entry, looked up): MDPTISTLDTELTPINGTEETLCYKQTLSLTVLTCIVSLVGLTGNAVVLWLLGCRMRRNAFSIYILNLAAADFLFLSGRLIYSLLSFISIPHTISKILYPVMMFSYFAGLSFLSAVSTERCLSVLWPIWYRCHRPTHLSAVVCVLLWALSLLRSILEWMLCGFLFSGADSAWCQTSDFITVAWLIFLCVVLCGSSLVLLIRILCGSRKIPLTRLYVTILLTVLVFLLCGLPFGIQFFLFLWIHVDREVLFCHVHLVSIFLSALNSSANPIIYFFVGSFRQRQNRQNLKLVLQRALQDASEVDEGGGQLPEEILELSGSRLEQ
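Test system: Stable human MrgX1 HEK293 cell line | Schedule: Overnight plating before 1 h dye loading | Read-out basis: Baseline-normalised fluorescence change ratio, B-scored | Detection: Kinetic calcium dye fluorescence, Fluo-4 NW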
RGS4 pot: RGS4 potentiation or activation | HEK293 M3R/inducible RGS4, carbachol calcium flux Fluo4; stronger effect = lower value | B-score at 10 µM | 0.92% of 310,000 active | AID 463111;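 active = B-score of the integrated calcium signal more than 4 SD below the library mean, with starting fluorescence not abnormally high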;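 also: negative B-score means reduced calcium response which marks RGS4 activation or potentiation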
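Material: Inducible-RGS4 HEK293 cells carrying M3 receptor; also added: carbachol at ECmax as muscarinic agonist stimulus; incubation: compound preincubation 20 min at room temperature before agonist; signal: Fluo4-AM (2 µM) calcium-flux fluorescence, kinetic read; measure: integrated calcium ratio converted to B score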
MrgX1 PAM: allosterically activates human MrgX1 receptor signaling; AID 588675; B-score at 10 µM; 0.63% of 310,000 active; MrgX1-HEK293, Fluo-4 calcium flux, FDSS; stronger effect = higher value; Q96LB2;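 active = plate-corrected calcium response at least 3 library SD above typical, normal starting fluorescence, not activating the receptor alone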;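 also: compound read alongside a low EC10 to EC30 dose of BAM8-22 agonist; peak minus trough fluorescence over baseline measured at the second addition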
RGS4 block: human RGS4 inhibition; 0.45% of 310,000 active; P49798; B-score at 10 µM; HEK293 M3R/RGS4 inducible, Fluo-4 calcium flux; stronger effect = higher value; triggered by carbachol at its EC20;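 active = B-score, a plate-corrected calcium signal, over three deviations above library mean, with baseline fluorescence within five deviations of library mean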;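 also: RGS4 expression induced by doxycycline in cells with stable M3 receptor; B-score is computed from the integrated fluorescence ratio over baseline after carbachol; higher B-score means a larger calcium signal and so more RGS4 inhibition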
Target sequence (P49798 whole entry, looked up): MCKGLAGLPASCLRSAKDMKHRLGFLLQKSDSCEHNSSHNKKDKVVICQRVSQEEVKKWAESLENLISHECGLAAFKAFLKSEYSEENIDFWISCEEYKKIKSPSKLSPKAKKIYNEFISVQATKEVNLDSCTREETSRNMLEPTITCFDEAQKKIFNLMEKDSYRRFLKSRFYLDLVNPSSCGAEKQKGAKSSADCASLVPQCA
MrgX1 antag: human MrgX1 receptor antagonism, primary screen; Q96LB2; MRGX1-HEK293 calcium flux, Fluo-4, BAM8-22 antagonism; stronger effect = lower value; B-score at 10 µM; 1.3% of 310,000 active; AID 588676;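 active = calcium-response B-score plate-corrected more than 3 library SD below zero, starting fluorescence within 5 deviations, no agonist response on first addition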;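 also: peak minus trough fluorescence over baseline after final BAM8-22 challenge near maximal dose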
RGS4 inh valid: validation of RGS4 inhibitors. shares compounds with RGS4 block. HEK293 M3R/RGS4, carbachol calcium Fluo-4 fluorescence; carbachol added at its EC20; 0 = buffer wells, 100 = carbachol control. calcium response, % at 10 µM. 65% of 1,700 active;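 active = duplicate-averaged calcium response above the buffer-only control mean plus 5 SD of those controls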;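 also: integrated fluorescence ratio F max minus min over baseline F0; higher response in RGS4-induced cells means RGS4 inhibition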
RGS4 uninduced: checks RGS4 inhibitor effects in non-induced HEK293 M3R cells; 20% of 1,900 active; carbachol calcium Fluo-4; submaximal (EC20) carbachol stimulus; buffer wells 0%, carbachol control wells 100%; AID 493000; shares compounds with RGS4 block; activity (percent), % at 10 µM; call rule not given here;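 also: RGS4 induction absent so cells express M3R without RGS4; higher means more calcium signal and flags a non-specific hit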
M3R basal Ca ctr: second RGS4 inhibitor counter-screen in uninduced cells lacking carbachol | HEK293 M3R/RGS4 non-induced, Fluo-4 calcium, no carbachol; normalised: buffer wells 0%, carbachol wells 100% | shares compounds with RGS4 block | 22% of 1,900 active | calcium response (agonist-mode artifact), % at 10 µM;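 active = duplicate-averaged calcium rise in uninduced cells above buffer wells' mean plus 5 SD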
Numbers without * were called inactive. An excerpt weighted towards active compounds, which were near 3.5% of everything screened.

Results for CC(C)(C)C(=O)Nc1cc(NC(=O)C(C)(C)C)cc(C(=O)Nc2cc(C(=O)O)cc(C(=O)O)c2)c1 ?
MrgX1 agonist: inactive; RGS4 pot: inactive; MrgX1 PAM: inactive; RGS4 block: inactive; MrgX1 antag: inactive

What do the screens show for `COc1ccc(CC(=O)O/N=C(\N)Cc2ccc(OC)cc2)cc1`?
MrgX1 agonist: inactive; RGS4 pot: inactive; MrgX1 PAM: inactive; RGS4 block: inactive; MrgX1 antag: inactive

Results for O=C(CSc1nnc(SCc2cccc3ccccc23)s1)N/N=C/c1c[nH]c2ccccc12 ?
MrgX1 agonist: inactive; RGS4 pot: inactive; MrgX1 PAM: inactive; RGS4 block: 4.7*; MrgX1 antag: inactive; RGS4 inh valid: 20%*; RGS4 uninduced: inactive; M3R basal Ca ctr: inactive

How did O=C(CCNc1ccc(Cc2ccncc2)cc1)c1cccc([N+](=O)[O-])c1 do in these assays?
MrgX1 agonist: inactive; RGS4 pot: inactive; MrgX1 PAM: inactive; RGS4 block: inactive; MrgX1 antag: inactive

How did COC(=O)Cc1[nH]c(=S)[nH]c1C(=O)OC do in these assays?
MrgX1 agonist: inactive; RGS4 pot: inactive; MrgX1 PAM: inactive; RGS4 block: inactive; MrgX1 antag: inactive

What do the screens show for `Cc1[nH]nc(N)c1N=Nc1ccc(Br)cc1`?
MrgX1 agonist: inactive; RGS4 pot: inactive; MrgX1 PAM: inactive; RGS4 block: 17*; MrgX1 antag: inactive; RGS4 inh valid: 20%*; RGS4 uninduced: inactive; M3R basal Ca ctr: inactive

What do the screens show for `COC(=O)c1cn(C(=O)/C=C/c2ccc(OC)c(OC)c2)c2ccccc12`?
MrgX1 agonist: inactive; RGS4 pot: inactive; MrgX1 PAM: inactive; RGS4 block: 4.7*; MrgX1 antag: inactive; RGS4 inh valid: inactive; RGS4 uninduced: inactive; M3R basal Ca ctr: inactive

How did Cc1ccc(C)c2sc(NC(=O)c3nc4ccccc4s3)nc12 do in these assays?
MrgX1 agonist: inactive; RGS4 pot: inactive; MrgX1 PAM: inactive; RGS4 block: inactive; MrgX1 antag: inactive

How did Cc1ccc(CN2CCN(/N=C/c3ccc(N(C)C)cc3)CC2)cc1 do in these assays?
MrgX1 agonist: inactive; RGS4 pot: inactive; MrgX1 PAM: inactive; RGS4 block: 8.8*; MrgX1 antag: inactive; RGS4 inh valid: inactive; RGS4 uninduced: inactive; M3R basal Ca ctr: inactive

How did Cc1cc(C(=O)COC(=O)c2ccccc2Br)c(C)n1CC1CCCO1 (configuration not stated) do in these assays?
MrgX1 agonist: inactive; RGS4 pot: inactive; MrgX1 PAM: inactive; RGS4 block: inactive; MrgX1 antag: inactive

How did Cc1ccc(S(=O)(=O)N(CC(=O)N2CCCCCC2)c2ccccc2)cc1 do in these assays?
MrgX1 agonist: inactive; RGS4 pot: inactive; MrgX1 PAM: inactive; RGS4 block: inactive; MrgX1 antag: inactive

How did CCc1c(O)nc(SCC(=O)Nc2nc3ccccc3s2)n(C2CCCCC2)c1=O do in these assays?
MrgX1 agonist: inactive; RGS4 pot: inactive; MrgX1 PAM: inactive; RGS4 block: 5.8*; MrgX1 antag: inactive; RGS4 inh valid: 37%*; RGS4 uninduced: inactive; M3R basal Ca ctr: inactive

What do the screens show for `CC(C)(C)N1CC(C(=O)Nc2ccc(S(=O)(=O)N3CCCCC3)cc2)CC1=O` (configuration not stated)?
MrgX1 agonist: inactive; RGS4 pot: inactive; MrgX1 PAM: inactive; RGS4 block: inactive; MrgX1 antag: inactive

What do the screens show for `CCOC(=O)c1c(-c2ccccc2)csc1NC(=O)CSc1nc(N)cc(N)n1`?
MrgX1 agonist: inactive; RGS4 pot: inactive; MrgX1 PAM: inactive; RGS4 block: 5.5*; MrgX1 antag: inactive; RGS4 inh valid: 6.0%*; RGS4 uninduced: inactive; M3R basal Ca ctr: inactive

Results for CCN1CCN(S(=O)(=O)c2ccc(Cl)c(C(=O)Nc3nnc(C)s3)c2)CC1 ?
MrgX1 agonist: inactive; RGS4 pot: inactive; MrgX1 PAM: inactive; RGS4 block: inactive; MrgX1 antag: inactive

What do the screens show for `Cc1c(C(=O)Oc2cccc3cccnc23)cccc1[N+](=O)[O-]`?
MrgX1 agonist: inactive; RGS4 pot: inactive; MrgX1 PAM: inactive; RGS4 block: 10*; MrgX1 antag: inactive; RGS4 inh valid: 56%*; RGS4 uninduced: inactive; M3R basal Ca ctr: inactive

What do the screens show for `CCOC(=O)[C@@H]1[C@H]2COc3ccc(Br)cc3[C@@H]2N2C(=O)N(c3cccc(F)c3)C(=O)[C@@]12C`?
MrgX1 agonist: inactive; RGS4 pot: inactive; MrgX1 PAM: inactive; RGS4 block: inactive; MrgX1 antag: inactive

How did O=C(CCCN1CCOCC1)c1ccc2c(c1)OCCO2 do in these assays?
MrgX1 agonist: inactive; RGS4 pot: inactive; MrgX1 PAM: inactive; RGS4 block: inactive; MrgX1 antag: inactive; RGS4 inh valid: inactive; RGS4 uninduced: inactive; M3R basal Ca ctr: inactive

How did COC(=O)c1cc(C(=O)Nc2nc3ccccc3[nH]2)cc([N+](=O)[O-])c1 do in these assays?
MrgX1 agonist: inactive; RGS4 pot: inactive; MrgX1 PAM: inactive; RGS4 block: inactive; MrgX1 antag: inactive

What do the screens show for `Cc1ccc(Nc2nc(N)nc(CSc3nc4ccccc4s3)n2)cc1`?
MrgX1 agonist: inactive; RGS4 pot: inactive; MrgX1 PAM: inactive; RGS4 block: 5.1*; MrgX1 antag: inactive; RGS4 inh valid: 8.0%*; RGS4 uninduced: inactive; M3R basal Ca ctr: inactive

Results for CCOC(=O)C1=C(CC)Nc2ccccc2N=C1NC(=O)CCNC(C)=O ?
MrgX1 agonist: inactive; RGS4 pot: inactive; MrgX1 PAM: inactive; RGS4 block: inactive; MrgX1 antag: inactive

What do the screens show for `CCOCCCNC(=O)CN1C(=O)COc2ccc(S(=O)(=O)N3CCCCCC3)cc21`?
MrgX1 agonist: inactive; RGS4 pot: inactive; MrgX1 PAM: inactive; RGS4 block: inactive; MrgX1 antag: inactive; RGS4 inh valid: inactive; RGS4 uninduced: inactive; M3R basal Ca ctr: inactive

Results for COc1ccc(C(=O)CCS(=O)(=O)c2ccc(C)cc2)cc1OC ?
MrgX1 agonist: inactive; RGS4 pot: inactive; MrgX1 PAM: inactive; RGS4 block: 29*; MrgX1 antag: inactive; RGS4 inh valid: 80%*; RGS4 uninduced: 58%*; M3R basal Ca ctr: 20%*
